Source: ChEMBL document CHEMBL1142348, “beta-N-Biaryl ether sulfonamide hydroxamates as potent gelatinase inhibitors: part 1. Design, synthesis, and lead identification” (Bioorg Med Chem Lett, 2008)
Values after ≈ are worked out from the molar mass of the structure shown.

Experiments:
[1] = target: T1, 72 kDa type IV collagenase (Homo sapiens, UniProt P08253); experiment: Inhibition of full length MMP2
Target sequence in this assay (P08253 whole entry, the tested form may be a part): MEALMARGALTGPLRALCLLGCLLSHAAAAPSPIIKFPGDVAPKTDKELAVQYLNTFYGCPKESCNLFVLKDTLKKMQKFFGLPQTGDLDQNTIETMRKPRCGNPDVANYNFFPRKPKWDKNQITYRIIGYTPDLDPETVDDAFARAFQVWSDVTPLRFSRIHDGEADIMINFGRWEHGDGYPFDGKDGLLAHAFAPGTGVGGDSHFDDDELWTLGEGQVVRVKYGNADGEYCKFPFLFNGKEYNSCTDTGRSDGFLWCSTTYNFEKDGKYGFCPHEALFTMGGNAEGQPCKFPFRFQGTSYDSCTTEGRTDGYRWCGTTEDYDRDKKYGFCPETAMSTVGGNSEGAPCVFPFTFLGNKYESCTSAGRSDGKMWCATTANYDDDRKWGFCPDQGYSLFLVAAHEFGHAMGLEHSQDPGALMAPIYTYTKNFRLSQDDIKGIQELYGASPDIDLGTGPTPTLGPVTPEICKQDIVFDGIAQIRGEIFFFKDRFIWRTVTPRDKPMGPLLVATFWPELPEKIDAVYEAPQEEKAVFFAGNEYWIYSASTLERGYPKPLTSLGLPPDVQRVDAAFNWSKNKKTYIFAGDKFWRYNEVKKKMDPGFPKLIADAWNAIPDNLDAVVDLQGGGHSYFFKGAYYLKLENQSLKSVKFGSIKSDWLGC

[2] = target: T2, Matrix metalloproteinase-9 (Homo sapiens, UniProt P14780); experiment: Inhibition of catalytic domain MMP9
T2 sequence (P14780 whole entry, the tested form may be a part): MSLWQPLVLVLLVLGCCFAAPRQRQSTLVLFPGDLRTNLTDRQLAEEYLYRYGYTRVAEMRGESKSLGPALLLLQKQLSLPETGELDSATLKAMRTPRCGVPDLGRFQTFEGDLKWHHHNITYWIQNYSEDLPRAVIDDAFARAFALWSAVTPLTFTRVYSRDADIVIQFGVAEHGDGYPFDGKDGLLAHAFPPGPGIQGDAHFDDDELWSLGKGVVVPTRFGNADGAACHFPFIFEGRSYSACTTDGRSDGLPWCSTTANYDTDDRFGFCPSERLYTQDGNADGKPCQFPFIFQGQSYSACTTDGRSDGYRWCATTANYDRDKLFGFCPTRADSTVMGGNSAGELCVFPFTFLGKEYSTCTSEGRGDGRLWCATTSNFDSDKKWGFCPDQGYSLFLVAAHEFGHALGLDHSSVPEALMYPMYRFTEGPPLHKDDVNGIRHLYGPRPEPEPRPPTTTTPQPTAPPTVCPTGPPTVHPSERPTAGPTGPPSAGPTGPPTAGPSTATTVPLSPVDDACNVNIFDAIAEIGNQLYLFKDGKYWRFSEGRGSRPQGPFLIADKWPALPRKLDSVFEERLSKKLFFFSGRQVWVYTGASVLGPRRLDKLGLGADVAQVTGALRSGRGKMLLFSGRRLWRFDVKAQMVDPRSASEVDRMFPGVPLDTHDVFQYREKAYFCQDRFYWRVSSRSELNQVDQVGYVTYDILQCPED
In short: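 Peptide-cleavage FRET assay using MMP-1 and -9 catalytic domains or full-length MMP-2, each titrated to give linear velocity. Enzyme was preincubated with inhibitor for 1 h at room temperature in 50 mM Hepes pH 7.4, 10 mM CaCl2, 0.05% Brij-35, final DMSO 0.04%. Eu/QSY7-labelled peptide substrate was then added for 15 min at room temperature, and liberated Eu fluorescence was read.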

[3] = Selectivity ratio, IC50 for full length MMP2 to IC50 for catalytic domain MMP9
In short: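 Full-length MMP-2 and MMP-9 catalytic domain, each titrated for linear velocity, in 50 mM Hepes pH 7.4, 10 mM CaCl2, 0.05% Brij-35. Preincubated 1 h at room temperature with compound dilutions (final DMSO 0.04%). Eu/QSY7-quenched peptide substrate added for 15 min at room temperature; cleavage read as Eu fluorescence. Triplicate 16-point curves, nonlinear regression; ratio is MMP-2 IC50/MMP-9 IC50.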

Interstitial collagenase = target: T3, Interstitial collagenase (Homo sapiens, UniProt P03956); experiment: Inhibition of catalytic domain MMP1
T3 sequence (P03956 whole entry): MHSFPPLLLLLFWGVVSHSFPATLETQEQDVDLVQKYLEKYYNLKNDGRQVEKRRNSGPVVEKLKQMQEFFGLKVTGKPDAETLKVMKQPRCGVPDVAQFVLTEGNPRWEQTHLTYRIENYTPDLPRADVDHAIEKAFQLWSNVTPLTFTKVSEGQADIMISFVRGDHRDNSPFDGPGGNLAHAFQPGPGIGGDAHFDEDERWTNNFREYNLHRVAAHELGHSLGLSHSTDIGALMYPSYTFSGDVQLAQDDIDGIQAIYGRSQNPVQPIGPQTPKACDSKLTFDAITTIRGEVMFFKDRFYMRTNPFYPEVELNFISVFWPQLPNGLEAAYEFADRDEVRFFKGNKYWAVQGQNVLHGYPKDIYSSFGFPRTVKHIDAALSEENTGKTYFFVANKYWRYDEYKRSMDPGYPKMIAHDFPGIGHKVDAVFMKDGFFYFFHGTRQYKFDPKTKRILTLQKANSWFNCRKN

[4] = target: T1, 72 kDa type IV collagenase; experiment: Inhibition of full length MMP2 at 10 uM
Target sequence in this assay (P08253 110-660 limits assumed): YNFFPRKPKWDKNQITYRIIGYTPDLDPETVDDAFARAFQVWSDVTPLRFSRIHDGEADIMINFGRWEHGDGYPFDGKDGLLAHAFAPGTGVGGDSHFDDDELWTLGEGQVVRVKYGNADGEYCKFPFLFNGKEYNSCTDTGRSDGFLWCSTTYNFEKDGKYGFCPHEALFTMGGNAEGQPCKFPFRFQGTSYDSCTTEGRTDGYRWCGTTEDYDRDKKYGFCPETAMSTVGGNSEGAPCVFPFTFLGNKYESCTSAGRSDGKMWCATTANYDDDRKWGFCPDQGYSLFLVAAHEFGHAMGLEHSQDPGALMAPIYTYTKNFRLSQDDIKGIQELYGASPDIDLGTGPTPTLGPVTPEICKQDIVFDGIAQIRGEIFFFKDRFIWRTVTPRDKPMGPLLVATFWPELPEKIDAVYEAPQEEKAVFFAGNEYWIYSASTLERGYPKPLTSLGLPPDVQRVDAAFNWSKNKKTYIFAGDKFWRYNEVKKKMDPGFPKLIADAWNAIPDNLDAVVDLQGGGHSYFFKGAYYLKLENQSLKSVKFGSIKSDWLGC

[5] = target: T2, Matrix metalloproteinase-9; experiment: Inhibition of MMP9 catalytic domain at 10 uM
[6] = Cmax in rat at 0.5 mg/kg, iv; type: ADME, organism-based; design: dose 0.5 mg/kg, route intravenous; settings: in vivo
In short: (§1)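 Rats, n=4 per group, single intravenous dose of 0.5 mg/kg. Plasma Cmax was taken at t = 5 min. Apparent elimination half-life, AUC, steady-state volume of distribution and clearance were derived from the plasma profile. Values are means of the 4 animals.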

[7] = Half life in rat at 0.5 mg/kg, iv; type: ADME, organism-based; design: dose 0.5 mg/kg, route intravenous; settings: in vivo; in short: as §1
[8] = AUC in rat at 0.5 mg/kg, iv; type: ADME, organism-based; design: dose 0.5 mg/kg, route intravenous; settings: plasma; in short: as §1
[9] = Volume of distribution in rat at steady state at 0.5 mg/kg, iv; type: ADME, organism-based; design: dose 0.5 mg/kg, route intravenous; settings: in vivo, read-out: Vdss; in short: as §1
[10] = Clearance in rat at 0.5 mg/kg, iv; type: ADME, organism-based; design: dose 0.5 mg/kg, route intravenous; settings: in vivo; in short: as §1
[11] = Stability in human liver microsomes
[12] = Stability in rat liver microsomes
[13] = Solubility in water at pH 7; type: physicochemical
[14] = Solubility in water at pH 2; type: physicochemical

Work on `Cc1ccc(Oc2ccc(N(C[C@@H](O)C(=O)NO)S(C)(=O)=O)cc2)cc1` yielded an IC50 [1] of 67 nM and an IC50 [2] of 12 nM.

With `CS(=O)(=O)N(C[C@H](O)C(=O)NO)c1ccc(Oc2ccccc2)cc1` the IC50 [1] was 247 nM, the IC50 [2] was 39 nM and the Ratio IC50 [3] was 6.3.

For `Cc1ccc(Sc2ccc(N(C[C@H](O)C(=O)NO)S(C)(=O)=O)cc2)cc1`, the IC50 [1] was 297 nM, the IC50 [2] was 54 nM and the Ratio IC50 [3] was 5.5.

Compound `Cc1ccc(Oc2ccc(N(C[C@H](O)C(=O)NO)S(=O)(=O)Cc3cccnc3)cc2)cc1` has a Ratio IC50 [3] of 5.8.

`CS(=O)(=O)N(C[C@H](O)C(=O)NO)c1ccc(OCc2ccc(F)cc2)cc1` showed an IC50 (Interstitial collagenase) of over 10000 nM, an IC50 [1] of 2320 nM and an IC50 [2] of 4820 nM. It also gave a Ratio IC50 [3] of 0.5.

For `CS(=O)(=O)N(C[C@H](O)C(=O)NO)c1ccc(Oc2ccc(C(F)(F)F)cc2)cc1`, the Ratio IC50 [3] was 9.9.

`CS(=O)(=O)N(C[C@H](O)C(=O)NO)c1ccc(C#Cc2ccc(Cl)cc2)cc1` gave a Ratio IC50 [3] of 1.2.

For `CO[C@@H](CN(c1ccc(Oc2ccc(C)cc2)cc1)S(C)(=O)=O)C(=O)NO`, the IC50 [1] was 36 nM and the IC50 [2] was 3.8 nM.

With `CC(=O)N(C[C@H](O)C(=O)NO)c1ccc(Oc2ccc(Cl)cc2)cc1` the IC50 [1] was 1260 nM and the IC50 [2] was 933 nM.

With `Cc1ccc(Oc2ccc(N(C[C@H](O)C(=O)NO)S(=O)(=O)Cc3ccccc3)cc2)cc1` the Ratio IC50 [3] was 6.3.

`CS(=O)(=O)N(CC(=O)NO)c1ccc(Oc2ccccc2)cc1` gave an IC50 (Interstitial collagenase) of over 10000 nM, an IC50 [1] of 147 nM and an IC50 [2] of 383 nM.

`CS(=O)(=O)N(C[C@H](O)C(=O)NO)c1ccc(OCc2ccc(Cl)cc2)cc1` gave an IC50 (Interstitial collagenase) of over 10000 nM, an IC50 [1] of 893 nM and an IC50 [2] of 984 nM. The Ratio IC50 [3] was 0.9.

Compound `CS(=O)(=O)N(C[C@H](O)C(=O)NO)c1ccc(S(=O)(=O)c2ccccc2)cc1` has an IC50 [1] of over 10000 nM and an IC50 [2] of over 10000 nM.

In the case of `COc1ccc(C#Cc2ccc(N(C[C@H](O)C(=O)NO)S(C)(=O)=O)cc2)cc1`, the IC50 (Interstitial collagenase) is reported as over 10000 nM, the IC50 [1] is reported as 32 nM and the Ratio IC50 [3] is reported as 0.4.

With `CC(C)C(=O)N(C[C@H](O)C(=O)NO)c1ccc(Oc2ccc(Cl)cc2)cc1` the IC50 [1] was 286 nM and the IC50 [2] was 242 nM.

In the case of `CCS(=O)(=O)N(C[C@H](O)C(=O)NO)c1ccc(Oc2ccc(C)cc2)cc1`, the IC50 [1] is reported as 142 nM, the IC50 [2] is reported as 28 nM and the Ratio IC50 [3] is reported as 5.1.

With `CCCS(=O)(=O)N(C[C@H](O)C(=O)NO)c1ccc(Oc2ccc(C)cc2)cc1` the Ratio IC50 [3] was 4.1.

With `Cc1ccc(Oc2ccc(N(C[C@H](O)C(=O)NO)S(=O)(=O)Cc3ccncc3)cc2)cc1` the Ratio IC50 [3] was 6.4.

For `CS(=O)(=O)N(C[C@H](O)C(=O)NO)c1ccc(Sc2ccc(F)cc2)cc1`, the IC50 [1] was 283 nM, the IC50 [2] was 104 nM and the Ratio IC50 [3] was 2.7.

Compound `CS(=O)(=O)N(C[C@H](O)C(=O)NO)c1ccc(-c2ccccc2)cc1` has an inhibition [4] of 87% and an inhibition [5] of 79%.

Work on `Cc1ccc(Oc2ccc(N(CCC(=O)NO)S(C)(=O)=O)cc2)cc1` yielded an IC50 (Interstitial collagenase) of over 10000 nM, an IC50 [1] of 61 nM and an IC50 [2] of 6.6 nM.

`Cc1ccc(Oc2ccc(N(CC(C)(O)C(=O)NO)S(C)(=O)=O)cc2)cc1` (racemic) gave an IC50 (Interstitial collagenase) of over 10000 nM, an IC50 [1] of 20 nM and an IC50 [2] of 5.5 nM. The Cmax [6] was 1500 nM, the half-life [7] was 43.2 min and the AUC [8] was 220 ng·h/mL. It also gave a Vd [9] of 1.5 L/kg, a clearance [10] of 41.5 mL/min/kg and a half-life [11] of 103 min. The half-life [12] was 10 min, the solubility [13] was 28 µg/mL (≈ 71 µM) and the solubility [14] was under 5 µg/mL.

`Cc1ccc(Oc2ccc(N(C[C@H](O)C(=O)NO)S(C)(=O)=O)cc2)cc1` gave a Cmax [6] of 1300 nM, a half-life [7] of 25.8 min and an AUC [8] of 180 ng·h/mL. The Vd [9] was 1.4 L/kg, the clearance [10] was 47.5 mL/min/kg and the solubility [13] was 28 µg/mL (≈ 73.6 µM). The solubility [14] was under 5 µg/mL.

`CO[C@H](CN(c1ccc(Oc2ccc(C)cc2)cc1)S(C)(=O)=O)C(=O)NO` showed an IC50 [2] of 13 nM.

For `Cc1ccc(Oc2ccc(N(C[C@H](O)C(=O)O)S(C)(=O)=O)cc2)cc1`, the inhibition [4] was under 10% and the inhibition [5] was under 10%.

`CS(=O)(=O)N(C[C@H](O)C(=O)NO)c1ccc(Oc2ccc(Cl)cc2)cc1` showed a Ratio IC50 [3] of 7.4.

Work on `CS(=O)(=O)N(C[C@H](O)C(=O)NO)c1ccc(OCc2ccc(C(F)(F)F)cc2)cc1` yielded an IC50 (Interstitial collagenase) of over 10000 nM, an IC50 [1] of 2920 nM and an IC50 [2] of 1490 nM. The Ratio IC50 [3] was 1.9.

Compound `Cc1ccc(C#Cc2ccc(N(C[C@H](O)C(=O)NO)S(C)(=O)=O)cc2)cc1` has an IC50 [1] of 47 nM, an IC50 [2] of 44 nM and a Ratio IC50 [3] of 1.1.

For `Cc1ccc(Oc2ccc(N(CC(=O)NO)S(C)(=O)=O)cc2)cc1`, the IC50 [1] was 73 nM and the IC50 [2] was 31 nM.
